Where a SMILES comes first, the peptide text is derived from it.
Assays:
[1] = molecular target: C-X-C chemokine receptor type 4 (Homo sapiens, UniProt P61073); experiment: Inhibition of [125I]SDF-1 binding to C-X-C chemokine receptor type 4 expressed in CHO cells; format: cell-based
MT4 [2] = experiment: Cytotoxic concentration against the mock infected MT-4 cells; format: functional; conditions: Homo sapiens
Procedure, shortened: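 MT-4 cells (RPMI 1640, 10% heat-inactivated FCS, penicillin/streptomycin) without virus, 1.5×10^4 cells/well, exposed to graded compound concentrations for 5 days at 37 °C in CO₂; viable cells counted by MTT method; CC₅₀ from loss of viability; mean of at least three independent experiments.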

MT4 [3] = experiment: Effective concentration against HIV-induced cytopathogenicity in MT-4 cells; format: functional, cell-based; conditions: Homo sapiens

Chain of C-X-C chemokine receptor type 4 (P61073 whole entry): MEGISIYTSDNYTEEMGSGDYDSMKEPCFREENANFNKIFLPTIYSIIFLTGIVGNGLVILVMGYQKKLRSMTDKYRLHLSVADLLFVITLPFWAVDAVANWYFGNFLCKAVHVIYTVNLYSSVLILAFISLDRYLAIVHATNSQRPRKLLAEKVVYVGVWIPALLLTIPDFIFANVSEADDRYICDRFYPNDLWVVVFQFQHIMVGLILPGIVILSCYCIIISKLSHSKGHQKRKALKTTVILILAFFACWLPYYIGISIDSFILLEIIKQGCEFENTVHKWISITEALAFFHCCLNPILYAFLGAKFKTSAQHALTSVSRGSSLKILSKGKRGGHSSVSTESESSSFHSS

Structure (SMILES)	IC50 [1]	CC50 (MT4 [2])	EC50 (MT4 [3])
N=C(N)NCCC[C@@H]1NC(=O)[C@@H](Cc2ccc(O)cc2)NC(=O)CNC(=O)[C@@H](Cc2ccc3ccccc3c2)NC(=O)[C@H](CCCN=C(N)N)NC1=O		> 100000 nM	1900 nM
NC(N)=NCCC[C@@H]1NC(=O)[C@H](CCCN=C(N)N)NC(=O)[C@@H](Cc2ccc(O)cc2)NC(=O)C/C=C/[C@H](Cc2ccc3ccccc3c2)NC1=O	180 nM	> 100000 nM	2400 nM
NCCCC[C@@H]1NC(=O)[C@H](CCCN=C(N)N)NC(=O)[C@H](Cc2ccc(O)cc2)NC(=O)[C@@H](NC(=O)[C@H](Cc2ccc3ccccc3c2)NC(=O)[C@H](CCCN=C(N)N)NC(=O)[C@@H](N)CCCN=C(N)N)CSSC[C@@H](C(=O)N[C@@H](CCCN=C(N)N)C(=O)O)NC(=O)[C@H](CCCNC(N)=O)NC(=O)[C@H](CCCN=C(N)N)NC(=O)[C@H](Cc2ccc(O)cc2)NC(=O)[C@@H]2CCCN2C(=O)[C@@H](CCCCN)NC1=O (HELM PEPTIDE1{R.R.[O=C([C@H](Cc1ccc2ccccc2c1)N[*:1])[*:2]].C.Y.R.K.[dK].P.Y.R.[Cit].C.R}$PEPTIDE1,PEPTIDE1,4:R3-13:R3$$$V2.0) [listing 1 of 2 here]	3.9 nM		35 nM
NCCCC[C@@H]1NC(=O)[C@H](CCCN=C(N)N)NC(=O)[C@H](Cc2ccc(O)cc2)NC(=O)[C@@H](NC(=O)[C@H](Cc2ccc3ccccc3c2)NC(=O)[C@H](CCCN=C(N)N)NC(=O)[C@@H](N)CCCN=C(N)N)CSSC[C@@H](C(=O)N[C@@H](CCCN=C(N)N)C(=O)O)NC(=O)[C@H](CCCNC(N)=O)NC(=O)[C@H](CCCN=C(N)N)NC(=O)[C@H](Cc2ccc(O)cc2)NC(=O)[C@@H]2CCCN2C(=O)[C@@H](CCCCN)NC1=O (HELM PEPTIDE1{R.R.[O=C([C@H](Cc1ccc2ccccc2c1)N[*:1])[*:2]].C.Y.R.K.[dK].P.Y.R.[Cit].C.R}$PEPTIDE1,PEPTIDE1,4:R3-13:R3$$$V2.0) [listing 2 of 2 here]		> 10000 nM	
Cc1cn([C@H]2C[C@H](N=[N+]=[N-])[C@@H](CO)O2)c(=O)[nH]c1=O [ZIDOVUDINE]		57000 nM	18 nM

More lines, main results first:

IC50 [1]	Structure (SMILES)	CC50 (MT4 [2])	EC50 (MT4 [3])
> 31000 nM	N=C(N)NCCC[C@@H]1NC(=O)[C@@H](Cc2ccc(O)cc2)NC(=O)NC(=O)[C@@H](Cc2ccc3ccccc3c2)/C=C\[C@H](CCCN=C(N)N)NC1=O	> 100000 nM	2400 nM
21000 nM	N=C(N)NCCC[C@@H]1NC(=O)[C@@H](Cc2ccc(O)cc2)NC(=O)CNC(=O)[C@H](Cc2ccc3ccccc3c2)/C=C\[C@H](CCCN=C(N)N)NC1=O	> 100000 nM	9100 nM
32 nM	N=C(N)NCCC[C@@H]1NC(=O)[C@@H](Cc2ccc(O)cc2)NC(=O)CNC[C@H](Cc2ccc3ccccc3c2)NC(=O)[C@H](CCCN=C(N)N)NC1=O	> 100000 nM	980 nM
4.5 nM	N=C(N)NCCC[C@@H]1NC(=O)[C@@H](Cc2ccc(O)cc2)NC(=O)NC(=O)[C@H](Cc2ccc3ccccc3c2)NC(=O)[C@H](CCCN=C(N)N)NC1=O	> 100000 nM	73 nM

Reference: ChEMBL document CHEMBL1145173, “Stereoselective synthesis of [L-Arg-L/D-3-(2-naphthyl)alanine]-type (E)-alkene dipeptide isosteres and its application to the synthesis and biological evaluation of pseudopeptide analogues of the CXCR4 antagonist FC131” (J Med Chem, 2005)
